Assay outcomes as filed in PubChem BioAssay.
H9c2 TAG inh: reduces triacylglycerol accumulation in H9c2 cells; Nile Red lipid (TAG) fluorescence; cells loaded with 200 µM oleic acid; inhibition, % at 12.5 µM; actives 0.66% (n = 230,000);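 active means pattern-corrected inhibition of lipid staining of at least 50% with the nuclear-stain viability signal not falling by more than 50%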;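 further: 0% = DMSO wells and 100% = triacsin C control wells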
LANA-H2B inh: blocks KSHV LANA binding to histone H2A/H2B; AID 2629; actives 0.6% (n = 320,000); Q9QR71; cell-free LANA-H2A/H2B peptide, fluorescence polarization; inhibition, % (concentration not given with the values); in the data active means inhibition mostly above about 10%, no sharp cut-off; inactive means mostly below about 6.7%
GSK3beta inhib: inhibitors of human GSK3beta kinase | activity score (negative = inhibition), % at 10 µM | GST-GSK3beta kinase, ADP-Glo luminescence, 60 min; hits give low values | AID 2097 | P49841 | actives 0.038% (n = 300,000);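 active means more than half of replicate wells score below -50%, meaning over 50% inhibition versus plate controls; inconclusive means some replicates but at most half score below -50%; inactive means no replicate scores below -50%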;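 further: 0% = median DMSO wells and -100% = median GW8510 positive control wells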
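Assay system: GST-fused GSK3beta enzyme, cell-free / Medium: Tris pH 7.5 buffer with MgCl2, DTT, BSA, heparin / Also added: peptide substrate plus 25 µM ATP (final) / Compound: 10 µM single point / Timing: kinase reaction with compound 60 min at room temperature / Detection: ADP-Glo luminescence / Benchmarks: DMSO neutral wells and GW8510 at 20 µM as positive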
GSK3 alpha inh: blocks human GSK-3 alpha kinase; actives 0.1% (n = 320,000); inhibition, % at 10 µM; P49840; ADP-Glo luminescence, 60 min;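 active means more than half of replicates show inhibition above 20%; inconclusive means some but at most half of replicates above 20% inhibition; inactive means no replicate shows inhibition above 20%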;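 further: GST-tagged GSK-3 alpha with peptide substrate and 25 µM ATP; 0% = DMSO neutral wells and 100% = GW8510 positive control wells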
Lipid droplet: hepatic lipid droplet formation modulation; AML12 mouse hepatocytes, oleate lipid droplets, BODIPY imaging; inhibition, % at 6.5 µM; actives 0.4% (n = 240,000);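 active means lipid droplet intensity inhibited by at least 50%, with more than 500 cells counted; inconclusive means wells with under 300 cells, treated as cytotoxic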
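Test system: AML12 mouse liver cells; schedule: overnight exposure; technique: high-content imaging of BODIPY-stained droplets and DAPI nuclei; read-out: % inhibition of corrected integrated BODIPY droplet signal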
STK33 kinase inh: inhibitors of human STK33 kinase; inhibition, % at 10 µM; purified STK33, MBP phosphorylation, ADP-Glo luminescence; Q9BYT3; AID 2661; actives 0.073% (n = 320,000);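 active means inhibition at or above 25%, using the most active replicate where run in duplicate; inactive means inhibition below 25%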
Target sequence (Q9BYT3 whole entry, looked up): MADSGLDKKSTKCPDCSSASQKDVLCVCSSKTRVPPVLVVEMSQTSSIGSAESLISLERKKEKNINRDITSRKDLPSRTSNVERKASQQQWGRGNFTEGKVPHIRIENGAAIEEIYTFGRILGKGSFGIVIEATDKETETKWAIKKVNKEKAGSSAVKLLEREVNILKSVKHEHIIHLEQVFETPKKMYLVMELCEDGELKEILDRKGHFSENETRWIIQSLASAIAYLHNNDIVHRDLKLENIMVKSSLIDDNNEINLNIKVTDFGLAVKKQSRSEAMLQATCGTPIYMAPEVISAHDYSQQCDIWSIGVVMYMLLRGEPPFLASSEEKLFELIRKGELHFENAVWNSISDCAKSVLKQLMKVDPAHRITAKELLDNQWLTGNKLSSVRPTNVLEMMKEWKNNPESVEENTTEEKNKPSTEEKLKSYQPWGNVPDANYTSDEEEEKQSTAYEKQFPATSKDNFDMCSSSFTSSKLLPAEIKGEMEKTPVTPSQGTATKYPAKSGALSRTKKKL
* marks the source's active call; other numbers are inactive results; i = inactive; ? = inconclusive; . = no result given; ! = not active in a repeat. Hits are enriched below; roughly 1.3% of the tested compounds scored in any of these assays.

SMILES | H9c2 TAG inh | LANA-H2B inh | GSK3beta inhib | GSK3 alpha inh | Lipid droplet | STK33 kinase inh
C[C@]12c3[nH]c4ccccc4c3CCN1C(=O)C(CC(=O)NCc1ccco1)C[C@@H]2C(=O)N1CCOCC1 (some centres undefined) | -0.5 | 94.0* | . | -2.2 | . | 0.1
Cc1cccc(NC(=O)c2nc[nH]c2C(=O)NCCCNC(=O)c2[nH]cnc2C(=O)Nc2cccc(C)c2)c1 | 84.1* | -0.7 | . | -2.7 | . | 0.5
CCOc1cc2c(cc1OCC)C(C(=O)O)C(c1cc(Br)c(O)c(OC)c1)N(C)C2=O (centres undefined) | -6.0 | 14.6* | . | -1.8 | . | -1.1
COc1ccc(C2C(C(=O)c3cccs3)=C(O)C(=O)N2c2nncs2)cc1 (centres undefined) | . | 30.4* | 2.0 | -4.1 | . | 1.4
NC(=O)c1c(NC(=O)CN2C(=O)CCC2=O)sc2c1CCCCC2 | -5.1 | -2.7 | -8.2 | 17.0 | 2.0 | 0.4
Nc1cc(N)nc(SCC(=O)Nc2ccccc2N2CCOCC2)n1 | 2.8 | 14.5* | -0.4 | 3.1 | -0.9 | -0.3
Cc1ccc(S(=O)(=O)/C(C#N)=C/c2c[nH]c3ccccc23)cc1 | . | 16.7* | 2.8 | 2.4 | -3.2 | -1.3
Cc1cc(OCCn2nc(C(=O)O)c3ccccc3c2=O)ccc1C(C)C | . | . | 2.4 | . | 1.9 | .
CCOC(=O)C1CCN(C(=O)Cn2cnc3sc(C)c(S(=O)(=O)N4CCCCC4)c3c2=O)CC1 | . | 15.9* | 0.1 | -0.9 | -4.4 | 1.1
CCOc1ccc(OCC)c(NC(=O)CN2CCN(CC(=O)NC(C)C)CC2)c1 | . | 14.3* | -0.8 | -1.2 | -1.3 | -2.4
O=c1cc(-c2ccncc2)oc2ccccc12 | -2.6 | 1.4 | -41.1 | 58.1* | . | 7.6
CS(=O)(=O)c1nc(-c2ccc(Br)cc2)cc(-c2ccccc2)c1C#N | 79.1* | -4.2 | 3.2 | -2.0 | 14.4 | -0.5
COc1ccc2oc(=O)c(C(=O)NCCc3ccc(OC)c(OC)c3)cc2c1 | . | 12.1* | -2.1 | 1.8 | 9.7 | 0.6
Cc1ccc(NC(=O)c2cc3ccccc3oc2=O)cc1S(=O)(=O)N(C)C | . | -9.0 | -23.0 | -0.9 | 1.1 | -0.4
CC1=NN(c2ccccc2)C(=O)/C1=C\c1ccc(Oc2ccc([N+](=O)[O-])cc2[N+](=O)[O-])cc1 | -1.8 | 21.9* | 1.5 | 3.1 | 5.7 | 0.8
C[C@]12c3[nH]c4ccccc4c3CCN1C(=O)C(CC(=O)NCc1ccco1)C[C@@H]2C(=O)N1CCCCC1 (some centres undefined) | 5.4 | i | . | -2.1 | . | 0.3
COCC(C)NC(=O)c1ccc(CN2CCc3ccccc3C2)cc1 (centres undefined) | . | 30.7* | 1.3 | -7.7 | 14.0 | 0.2
O=C(CCN1C(=O)C2C3CCC(C3)C2C1=O)Nc1ccc([N+](=O)[O-])cc1 (centres undefined) | -0.9 | -1.0 | 1.4 | . | -1.0 | 3.7
COc1cc(/C=C2\SC(=Nc3ccc(O)cc3)NC2=O)cc(OC)c1O | . | 11.1* | 2.4 | 6.3 | -13.3 | -1.9
O=C(Nc1ccccc1)/C(=C\c1cccs1)NC(=O)c1ccccc1 | . | -0.6 | 0.7 | -4.7 | -1.1 | -0.3
O=C(CC1SC(N2CCCCC2)=NC1=O)Nc1cccc(C(=O)O)c1 (centres undefined) | 6.5 | 14.0* | -2.8 | -0.6 | . | -2.2
CCN(CC)CCNC(=O)c1cn(CC)c2ccc(S(=O)(=O)N3CCOCC3)cc2c1=O | . | 8.5* | -2.6 | 0.0 | -61.1 | -2.6
CS(=O)c1ccccc1O (centres undefined) | 0.9 | 38.7* | -4.2 | -2.3 | -3.6 | 0.4
CC1CCCCC1NC(=O)CCNC(=O)N1CC(=O)Nc2ccccc21 (centres undefined) | . | 0.9 | -3.4 | -1.0 | -5.9 | -1.8
Brc1ccc(/C=N/Nc2nc3ccccc3o2)cc1 | . | -0.7 | -2.5 | -0.6 | . | 0.9
SMILES | H9c2 TAG inh | LANA-H2B inh | GSK3beta inhib | GSK3 alpha inh | Lipid droplet | STK33 kinase inh
CN(C)CCCn1c2c3ccccc3ccc2c2oc(=O)c3ccccc3c21 | 77.8* | . | . | . | . | .
CCc1ccc(N(CC(=O)NC2CCCCC2)C(=O)CNC(=O)c2ccco2)cc1 | . | -8.5 | 0.1 | -0.7 | 15.2 | -0.2
CCOC(=O)C1C(=O)CC(C)(O)C(C(=O)OCC)C1c1ccccc1 (centres undefined) | -12.7 | -2.9 | 1.3 | -3.6 | -2.9 | -1.4
COc1ccc(N2C(=O)CSC2c2ccccc2)cc1 (centres undefined) | . | 2.2 | -3.2 | -4.1 | . | -0.5
CC(=O)c1ccc(N2CCN(c3ccccc3O)CC2)c([N+](=O)[O-])c1 | . | 2.7 | -1.9 | -0.9 | 8.6 | -0.8
CN(C(=O)C1CCOC1)c1nnc(-c2ccccn2)s1 (centres undefined) | 11.4 | -3.8 | 0.3 | -1.5 | 14.5 | -3.7
CCN1/C(=C/c2cccc[n+]2C)Sc2ccc(OC)cc21 | . | -37.1 | -5.1 | 2.8 | -47.3 | -0.5
O=C(/C=C/c1cccs1)Nc1nncs1 | 3.9 | 14.6* | -4.4 | 0.4 | 19.9 | 1.6
O=C(N=c1ccn(-c2nc3ccccc3nc2NS(=O)(=O)c2ccc(Cl)cc2)cc1)c1ccccc1Cl | . | 14.7* | -1.1 | -2.0 | -3.5 | -3.3
CC(=O)N1CCc2c(sc(NC(=O)CN3C(=O)CCC3=O)c2C(N)=O)C1 | 9.4 | 4.0 | -78.6* | 92.7* | -1.1 | 0.1
CC(=NNc1nc2ccccc2s1)c1ncccn1 | 63.2* | . | . | . | . | .
CCOC(=O)c1nc(C)nc(Sc2n[nH]c(-c3cc(Cl)cc(Cl)c3)n2)c1C | -6.7 | -3.5 | 0.7 | -0.6 | -2.7 | -0.9
Cc1ccccc1N1CCN(C2CCCN(C(=O)CCc3c(C)noc3C)C2)CC1 (centres undefined) | 8.0 | -3.4 | -2.4 | 1.5 | 1.8 | 0.8
O=C(CCC(=O)c1ccc(Br)cc1)Nc1ccc(F)cc1 | . | 1.1 | 0.6 | -0.5 | 2.4 | -2.3
CCOc1ccc(/C=N/OCC(=O)Nc2cc(C)on2)cc1 | . | 20.6* | 0.2 | 1.1 | 8.0 | -0.7
O=C1OCC2=C1C(c1ccc(F)cc1)c1cc3c(cc1N2)OCO3 (centres undefined) | -9.2 | . | . | . | ? | .
O=S(=O)(NC1CCCCC1Sc1ncccn1)c1ccc(Cl)cc1 (centres undefined) | . | 2.3 | 1.7 | 0.2 | -17.8 | 1.8
COc1ccc(Cn2c(SCc3ccccc3C)nc3cc(OC)c(OC)cc3c2=N)cc1 | 59.4* | -1.5 | -5.9 | 0.0 | . | -0.2
NC(=O)c1ccc(NC(=O)COC(=O)c2ccc(Cl)nc2)cc1 | -2.7 | 12.0* | . | 11.9 | . | -1.0
CN(C)c1ccc(-c2cc(O)c3ncccc3c2)cc1 | 45.2 | -0.5 | . | -1.8 | . | 0.2
COCCSc1nnc(NC(=O)C(C)(C)C)s1 | 4.7 | 43.3* | 3.2 | -2.2 | . | -1.8
Cc1cc(C(=O)N2CCCC(C(=O)c3cccc(C(F)(F)F)c3)C2)nc(C)n1 (centres undefined) | -4.3 | 13.6* | 2.8 | 4.6 | -19.2 | 12.8
COc1cc(/C=C/C(=O)N2CCOCC2)ccc1OCc1ccccc1 | . | 6.0 | 1.8 | -1.7 | 1.5 | -1.0
Cc1ccc(S(=O)(=O)N2CCOC2CNC(=O)C(=O)NCCc2c[nH]c3ccccc23)cc1 (centres undefined) | . | 42.1* | 1.7 | . | -9.8 | -1.6
